Hits are enriched below; roughly 2.6% of the tested compounds scored in any of these assays.
EP2 antag: inhibitors of human EP2 prostaglandin E2 receptor; P43116; inhibition, % at 25 µM; C6 glioma cells expressing human EP2, cAMP TR-FRET; cells stimulated with saturating PGE2; 0.52% of 260,000 active;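 active means percent inhibition above 40 after rounding to a whole number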;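 further: rat C6 glioma host cells with rolipram phosphodiesterase inhibitor present; the protocol text gives 20 µM as final concentration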
Target sequence (P43116 whole entry, looked up): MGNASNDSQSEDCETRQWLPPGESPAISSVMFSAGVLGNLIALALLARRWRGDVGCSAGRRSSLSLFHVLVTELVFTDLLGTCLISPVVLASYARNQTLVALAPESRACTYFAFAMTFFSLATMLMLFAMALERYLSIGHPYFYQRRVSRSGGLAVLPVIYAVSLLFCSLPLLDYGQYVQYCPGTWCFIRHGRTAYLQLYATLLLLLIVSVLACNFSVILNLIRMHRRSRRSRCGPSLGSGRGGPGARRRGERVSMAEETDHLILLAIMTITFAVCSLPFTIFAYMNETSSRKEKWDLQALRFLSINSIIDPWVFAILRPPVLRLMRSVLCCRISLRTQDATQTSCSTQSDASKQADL
T cell HTS: T cell immune modulators affecting CD8 T cell-vesicle binding. 0.068% of 330,000 active. AID 2052. 2C CD8+ T cell-vesicle binding, flow cytometry; hits give low values. response (vesicle binding), % at 7 µM;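 active means response, share of CD8 T cells binding vesicles, and their 90th percentile fluorescence all below set limits, cut at about 80% in these data, passing the limit was not always enough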;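 further: values below 100% mean blocked vesicle binding to the CD8+ T cells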
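System: murine 2C transgenic CD8+ T lymphocytes; also added: QL9-loaded Drosophila micro-vesicles; times: binding 1.5 h at 37 °C; measured by: flow cytometry, PE anti-B7-1 (FL2) versus Alexa647 anti-CD8 (FL8), PFA-fixed; control set: Peptide-free naked vesicles (low) and QL9 vesicles with 0.7% DMSO vehicle (high)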
Exocytosis inh: blocks lytic granule exocytosis | TALL-104 LAMP-1 surface exposure, flow cytometry; cells stimulated with thapsigargin and PMA | 0.66% of 360,000 active | inhibition, % at 10 µM;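 active means inhibition above about 55%, limit read from the data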
EP2 mod: modulates human prostaglandin E2 receptor EP2 signaling; EP2-expressing cells, cAMP HTRF FRET, PGE2 co-stimulation; induction, % at 25 µM; 0.83% of 260,000 active; AID 940;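 active means compounds whose cAMP rise, as percent of the full-agonist control response, exceeds 60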;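 further: rat C6 glioma line stably carrying human EP2 under a CMV promoter; the protocol text gives 20 µM as final concentration; 100% = response of wells given 1 µM PGE2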
MC4R ag barr: agonists of human melanocortin 4 receptor (MC4R) beta-arrestin | P32245 | U2OS MC4R beta-arrestin complementation, luminescence; percent of melanotan II response, DMSO zero | activation, % at 8.9 µM | 0.98% of 360,000 active | AID 540308;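 active means activation above a per-plate cutoff, the mean activation of sample wells on that plate plus 3 SD, cut at about 8% in these data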
MC4R antagonist: antagonists of human melanocortin 4 receptor (MC4R); P32245; MC4R-expressing cells, MTII-stimulated cAMP, LANCE TR-FRET; inhibition, % at 6.5 µM; 0.48% of 360,000 active; AID 540295;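 active means inhibition above its plate's cutoff, the mean of tested wells on that plate plus 3 SD, cut at about 29% in these data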;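 further: 0% = Melanotan II alone and 100% = Melanotan II plus saturating MCL0020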
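Assay system: U2OS cells stably expressing human melanocortin 4 receptor (MC4R) / Dosing: 6.5 µM / Timing: compound 30 min, challenge 1 h, detection 1 h / Measured by: Eu-cAMP/anti-cAMP TR-FRET, emission 671 nm / Replicates: singlicate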
Starred values were filed as active, the others as inactive; ! = repeats disagree.

CCOC(=O)C(C)On1c(-c2ccccc2)nc2ccc([N+](=O)[O-])cc21 (configuration not stated) was read as EP2 antag 14, T cell HTS 166, Exocytosis inh -3, EP2 mod 62*, MC4R ag barr -1 and MC4R antagonist 2.
For Cc1noc(C)c1COC(=O)COc1cccc2c1OC(C)(C)C2 the results were EP2 antag 10, T cell HTS 432, Exocytosis inh 3, EP2 mod 65*, MC4R ag barr -2 and MC4R antagonist 3.
`Cc1ccc(C(=O)Nc2ccc(S(=O)(=O)N3CCOCC3)cc2)cc1C` gave T cell HTS 762, Exocytosis inh -1, MC4R ag barr 0 and MC4R antagonist 1.
For N=C1/C(=C/c2cccn2Cc2ccc(Cl)cc2)C(=O)N=C2SC=CN12 the results were EP2 antag 2, T cell HTS 196, Exocytosis inh -3, EP2 mod -4, MC4R ag barr 9.4* and MC4R antagonist -10.
Screening COc1cc2nc(N(CCN(C)C)C(=O)c3ccc4ccccc4c3)sc2cc1OC returned T cell HTS 57, Exocytosis inh 1, MC4R ag barr 4 and MC4R antagonist 3.
CCc1ccc(N2C(=O)/C(=C/c3cccs3)N(CC(=O)OC)C2=S)cc1 was read as EP2 antag 8, T cell HTS 182, Exocytosis inh 4, EP2 mod 25, MC4R ag barr 9.1* and MC4R antagonist 2.
For COc1ccccc1/C=C/C=C(\C#N)C(=O)NC(C)c1ccccc1 (configuration not stated) the results were T cell HTS 548, Exocytosis inh 77*, MC4R ag barr 2 and MC4R antagonist 8.
`CN(CCc1ccccn1)c1ccc([N+](=O)[O-])cn1` gave EP2 antag 10, T cell HTS 649, Exocytosis inh 14, EP2 mod 3, MC4R ag barr 0 and MC4R antagonist 4.
`Cc1ccc(S(=O)(=O)O[C@H]2C[C@@H](C(C)(C)C)CC[C@@H]2c2ccccc2)cc1` gave EP2 antag 43* and EP2 mod 32.
For N#Cc1c(N)nc2c3c(sc(=N)c2c1N)NC(=O)CC3c1ccccc1 (configuration not stated) the results were EP2 antag 14, T cell HTS 145, Exocytosis inh -1, EP2 mod 42, MC4R ag barr -2 and MC4R antagonist -24.
Cc1ccc2nc(-c3ccc(SCC(=O)Nc4nnc(C)s4)nc3)[nH]c2c1 was read as EP2 antag 18, T cell HTS 126, Exocytosis inh -2, EP2 mod -8, MC4R ag barr 11* and MC4R antagonist 8.
Screening COc1cccc(-c2csc(NC(C)=O)n2)c1 returned EP2 antag 9, T cell HTS 208, Exocytosis inh -2, EP2 mod 6, MC4R ag barr -1 and MC4R antagonist -4.
Cc1ccccc1OCC(=O)Nc1ccccc1-c1ccccc1NC(=O)COc1ccccc1C was read as EP2 antag 9, T cell HTS 467, Exocytosis inh -3, EP2 mod 49, MC4R ag barr 0 and MC4R antagonist 9.
For CCCCCNC(=O)c1ccc2c(=O)n(CCCOCC)c(=S)[nH]c2c1 the results were EP2 antag 8, T cell HTS 516, Exocytosis inh 6, EP2 mod -15, MC4R ag barr -1 and MC4R antagonist -7.
`Cc1cc(C)c2nc(N3CCC(C(=O)NCCCN4CCCCC4)CC3)sc2c1` gave EP2 antag 3, T cell HTS 343, Exocytosis inh 0, EP2 mod -5, MC4R ag barr -1 and MC4R antagonist -2.
COc1ccc(/C=C2\SC(=O)N(CC(=O)Nc3cccnc3)C2=O)cc1OC was read as EP2 antag 6, T cell HTS 159, Exocytosis inh 1, EP2 mod 5, MC4R ag barr -1 and MC4R antagonist 7.
`Oc1ccccc1/C=N/n1c2ccccc2c2ccccc21` gave EP2 antag -7, T cell HTS 964, Exocytosis inh 0, EP2 mod 27, MC4R ag barr 9.2* and MC4R antagonist -4.
For O=C(/C=C/c1ccc([N+](=O)[O-])cc1)c1ccccc(=O)c1O the results were Exocytosis inh 56*, MC4R ag barr -1 and MC4R antagonist 1.
For OC(c1ccccc1)c1nc(-c2cccc(C(F)(F)F)c2)cs1 (configuration not stated) the results were Exocytosis inh -10, MC4R ag barr 9.5* and MC4R antagonist 11.

Compound activity: PubChem, several laboratories
